# Source: ChEMBL document CHEMBL3862011, “Neuroprotective effects of benzyloxy substituted small molecule monoamine oxidase B inhibitors in Parkinson's disease” (Bioorg Med Chem, 2016)
# Calls of active or inactive are those of the source. The calls are words filed in the database; no cut-off is given here.
# Tests used:
# PC-12 [1] = experiment: Neuroprotective activity against rotenone-induced apoptosis in rat PC12 cells assessed as late apoptotic cells at 20 uM after 24 hrs by 7-AAD/annexin V APC staining-based flow cytometric method (reference value: 9.9%); assay type: functional
# PC-12 [2] = experiment: Neuroprotective activity against 6-OHDA-induced toxicity in rat PC12 cells assessed as increase in cell viability after 24 hrs by phase-contrast microscopic method; assay type: functional, cell-based
# Procedure, shortened: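 PC12 cells were exposed to 5-40 μM test compound together with 40 μM 6-OHDA or 1 μM rotenone for 24 h. Viability was judged from phase-contrast images against untreated controls.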
# in vitro = details: PAMPA
# PC-12 [3] = experiment: Neuroprotective activity against 6-OHDA-induced apoptosis in rat PC12 cells assessed as early apoptotic cells at 40 uM after 24 hrs by 7-AAD/annexin V APC staining-based flow cytometric method (reference value: 42.1%); assay type: functional
# PC-12 [4] = experiment: Neuroprotective activity against rotenone-induced apoptosis in rat PC12 cells assessed as necrotic cells at 5 uM after 24 hrs by 7-AAD/annexin V APC staining-based flow cytometric method (reference value: 48.6%); assay type: functional
# PC-12 [5] = experiment: Neuroprotective activity against rotenone-induced toxicity in rat PC12 cells assessed as increase in cell survival preincubated for 24 hrs followed by rotenone addition measured after 24 hrs by MTT assay; assay type: functional, cell-based
# Procedure, shortened: (§1)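 PC12 cells in RPMI-1640 with 10% FBS were seeded at 5×10^3 cells/well. After 24 h, compounds at 20 μM were added for 24 h at 37 °C, followed by 6-OHDA (40 μM) or rotenone (1 μM) for 24 h. Viability by MTT (570 nm, reference 630 nm), expressed as percent of untreated control. […] Mean ± SEM.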
# PC-12 [6] = experiment: Neuroprotective activity against rotenone-induced apoptosis in rat PC12 cells assessed as viable cells at 10 uM after 24 hrs by 7-AAD/annexin V APC staining-based flow cytometric method (reference value: 39.3%); assay type: functional; details: PC-12, 24 h, read-out: Activity
# PC-12 [7] = experiment: Neuroprotective activity against rotenone-induced apoptosis in rat PC12 cells assessed as decrease in nuclear fragmentation at 20 uM after 24 hrs by Hoechst 33258 staining-based fluorescent inverted microscopic method; assay type: functional, cell-based
# Procedure, shortened: (§2)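 PC12 cells exposed to 6-OHDA or rotenone with test treatment were stained with Hoechst 33258 for 30 min, mounted on glass slides under cover slips, and examined by fluorescent inverted microscopy.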
# PC-12 [8] = experiment: Neuroprotective activity against 6-OHDA-induced apoptosis in rat PC12 cells assessed as late apoptotic cells at 40 uM after 24 hrs by 7-AAD/annexin V APC staining-based flow cytometric method (reference value: 4.4%); assay type: functional
# PC-12 [9] = experiment: Neuroprotective activity against 6-OHDA-induced apoptosis in rat PC12 cells assessed as necrotic cells at 5 uM after 24 hrs by 7-AAD/annexin V APC staining-based flow cytometric method (reference value: 0.6%); assay type: functional
# PC-12 [10] = experiment: Neuroprotective activity against 6-OHDA-induced apoptosis in rat PC12 cells assessed as necrotic cells at 10 uM after 24 hrs by 7-AAD/annexin V APC staining-based flow cytometric method (reference value: 0.6%); assay type: functional
# PC-12 [11] = experiment: Neuroprotective activity against rotenone-induced apoptosis in rat PC12 cells at 20 uM preincubated for 24 hrs followed by rotenone addition measured after 24 hrs by 7-AAD/annexin V APC staining-based flow cytometric method; assay type: functional, cell-based
# PC-12 [12] = experiment: Neuroprotective activity against 6-OHDA-induced apoptosis in rat PC12 cells assessed as early apoptotic cells at 10 uM after 24 hrs by 7-AAD/annexin V APC staining-based flow cytometric method (reference value: 42.1%); assay type: functional
# PC-12 [13] = experiment: Neuroprotective activity against 6-OHDA-induced toxicity in rat PC12 cells assessed as increase in cell survival preincubated for 24 hrs followed by 6-OHDA addition measured after 24 hrs by MTT assay; assay type: functional, cell-based; procedure, shortened: as §1
# Mus musculus = experiment: Acute toxicity in Kunming mouse assessed as mortality at 2000 mg/kg measured for 14 days; assay type: organism-based; details: in vivo, 336 h
# Procedure, shortened: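 Kunming mice (20 ± 2 g), 10 per group, vehicle control group; fasted overnight, single oral dose in 0.5% CMC-Na suspension. Observed continuously for 4 h, intermittently to 24 h, then occasionally to day 14 for behaviour, mortality, food and water intake and body weight; sacrificed under ether on day 14.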
# PC-12 [14] = experiment: Neuroprotective activity against 6-OHDA-induced apoptosis in rat PC12 cells assessed as late apoptotic cells at 5 uM after 24 hrs by 7-AAD/annexin V APC staining-based flow cytometric method (reference value: 4.4%); assay type: functional
# PC-12 [15] = experiment: Neuroprotective activity against rotenone-induced apoptosis in rat PC12 cells assessed as early apoptotic cells at 40 uM after 24 hrs by 7-AAD/annexin V APC staining-based flow cytometric method (reference value: 2.2%); assay type: functional
# PC-12 [16] = experiment: Neuroprotective activity against rotenone-induced apoptosis in rat PC12 cells assessed as late apoptotic cells at 10 uM after 24 hrs by 7-AAD/annexin V APC staining-based flow cytometric method (reference value: 9.9%); assay type: functional
# PC-12 [17] = experiment: Neuroprotective activity against 6-OHDA-induced apoptosis in rat PC12 cells assessed as decrease in nuclear condensation at 20 uM after 24 hrs by Hoechst 33258 staining-based fluorescent inverted microscopic method; assay type: functional, cell-based; procedure, shortened: as §2
# PC-12 [18] = experiment: Neuroprotective activity against rotenone-induced apoptosis in rat PC12 cells assessed as viable cells at 5 uM after 24 hrs by 7-AAD/annexin V APC staining-based flow cytometric method (reference value: 39.3%); assay type: functional; details: PC-12, 24 h, read-out: Activity
# PC-12 [19] = experiment: Neuroprotective activity against rotenone-induced apoptosis in rat PC12 cells assessed as early apoptotic cells at 10 uM after 24 hrs by 7-AAD/annexin V APC staining-based flow cytometric method (reference value: 2.2%); assay type: functional
# PC-12 [20] = experiment: Neuroprotective activity against rotenone-induced apoptosis in rat PC12 cells assessed as viable cells at 40 uM after 24 hrs by 7-AAD/annexin V APC staining-based flow cytometric method (reference value: 39.3%); assay type: functional; details: PC-12, 24 h, read-out: Activity
# PC-12 [21] = experiment: Neuroprotective activity against rotenone-induced apoptosis in rat PC12 cells assessed as late apoptotic cells at 5 uM after 24 hrs by 7-AAD/annexin V APC staining-based flow cytometric method (reference value: 9.9%); assay type: functional
# PC-12 [22] = experiment: Neuroprotective activity against 6-OHDA-induced apoptosis in rat PC12 cells assessed as early apoptotic cells at 20 uM after 24 hrs by 7-AAD/annexin V APC staining-based flow cytometric method (reference value: 42.1%); assay type: functional
compound,measurement,setting,value
O=C1CCOc2cc(OCc3ccc(F)cc3)ccc21,Activity,PC-12 [1],9.5%
same,Activity,PC-12 [2],Dose-dependent effect
same,"Papp at 16 h, 100 ug/ml",in vitro,14.3 ×10⁻⁶ cm/s
same,Activity,PC-12 [3],7%
same,Activity,PC-12 [4],33.2%
same,Activity,PC-12 [5],Dose-dependent effect
same,viability at 10 µM,PC-12 [6],48%
same,Activity,PC-12 [7],Active
same,Activity,PC-12 [8],0.2%
same,Activity,PC-12 [9],3.8%
same,Activity,PC-12 [10],4%
same,Activity,PC-12 [11],Dose-dependent effect
same,Activity,PC-12 [12],22%
same,Activity,PC-12 [13],Dose-dependent effect
same,Activity,Mus musculus,Non-Toxic
same,Activity,PC-12 [14],1.8%
same,Activity,PC-12 [15],2.9%
same,Activity,PC-12 [16],16.1%
same,Activity,PC-12 [17],Active
same,viability at 5 µM,PC-12 [18],54.2%
same,Activity,PC-12 [19],5%
same,viability at 40 µM,PC-12 [20],62.1%
same,Activity,PC-12 [21],9.3%
same,Activity,PC-12 [22],10.8%
